According to ChEMBL document CHEMBL3352067, “1,8-Naphthyridines IX. Potent anti-inflammatory and/or analgesic activity of a new group of substituted 5-amino[1,2,4]triazolo[4,3-a][1,8]naphthyridine-6-carboxamides, of some their Mannich base derivatives and of one novel substituted …” (Eur J Med Chem, 2014):
Activity calls are given as the source filed them. The calls are words filed in the database; no cut-off is given here.

Columns and labels:
Mus musculus [1] = test: Antinociceptive activity in Swiss mouse assessed as inhibition of acetic acid-induced writhing at 25 mg/kg, po administered 1 hr prior to acetic acid challenge measured for 30 mins; type: functional
Procedure, shortened: (§1)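 Swiss mice (25–35 g, either sex), fasted overnight, given compound orally in 0.5% methylcellulose; controls received vehicle; groups of 8–10. Writhes, scored as complete extension of either hind limb, counted over 30 min after injection of the noxious agent. Percent inhibition derived from the difference in writhing between treated and control groups.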

Mus musculus [2] = test: Antinociceptive activity in Swiss mouse assessed as inhibition of acetic acid-induced writhing at 50 mg/kg, po administered 1 hr prior to acetic acid challenge measured for 30 mins; type: functional; procedure, shortened: as §1
Mus musculus [3] = test: Antinociceptive activity in Swiss mouse assessed as inhibition of acetic acid-induced writhing at 100 mg/kg, po administered 1 hr prior to acetic acid challenge measured for 30 mins; type: functional; procedure, shortened: as §1
Rattus norvegicus [4] = test: Antiinflammatory activity in Wistar rat assessed as inhibition of carrageenan-induced paw oedema at 100 mg/kg, po administered 1 hr prior to carrageenan challenge; type: functional
Procedure, shortened: (§2)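 Wistar rats (250–300 g, either sex), fasted overnight, dosed by oral gavage with compound suspended in 0.5% methylcellulose; controls got vehicle. Groups of 8–10. 1 h later 0.1 mL 1% carrageenan injected subcutaneously into hind paw plantar surface; paw volume measured by plethysmometer immediately and 3 h later. Inhibition calculated from swelling difference versus controls (control = 100).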

Rattus norvegicus [5] = test: Antiinflammatory activity in Wistar rat assessed as inhibition of carrageenan-induced paw oedema at 50 mg/kg, po administered 1 hr prior to carrageenan challenge; type: functional; procedure, shortened: as §2
Rattus norvegicus [6] = test: Antiinflammatory activity in Wistar rat assessed as inhibition of carrageenan-induced paw oedema at 25 mg/kg, po administered 1 hr prior to carrageenan challenge; type: functional; procedure, shortened: as §2
Mus musculus [7] = test: Sedative activity in Swiss mouse assessed as inhibition of spontaneous locomotor activity at 100 mg/kg, po measured for 30 mins by open-field test; type: organism-based; set-up: dose 100 mg/kg, route oral; conditions: in vivo, 0.5 h
Procedure, shortened: (§3)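 Swiss mice (25-35 g, either sex), fasted overnight, given compound orally by gavage suspended in 0.5% methylcellulose; vehicle controls; groups of 8-10. Spontaneous locomotor activity recorded by videocamera with video-tracking as distance (m) travelled in 30 min; Student's t-test vs controls.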

Mus musculus [8] = test: Sedative activity in Swiss mouse assessed as inhibition of spontaneous locomotor activity at 50 mg/kg, po measured for 30 mins by open-field test; type: organism-based; set-up: dose 50 mg/kg, route oral; conditions: in vivo, 0.5 h; procedure, shortened: as §3
Rattus norvegicus [9] = test: Acute gastrolesivity in Wistar rat assessed as stomach lesions at 10 mg/kg, po measured after 5 hrs; type: toxicity, organism-based; set-up: dose 10 mg/kg, route oral; conditions: in vivo
Procedure, shortened: (§4)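 Wistar rats (250-300 g, either sex), fasted overnight, dosed by oral gavage in 0.5% methylcellulose (1 mL 100 g^-1); groups of 8-10. Stomachs excised 5 h post-dose, fixed with 2% formalin, opened along greater curvature, examined by stereomicroscope by blinded observer. Read-out: number of rats with gastric damage over number treated.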

Rattus norvegicus [10] = test: Antiinflammatory activity in Wistar rat assessed as inhibition of carrageenan-induced paw oedema at 12.5 mg/kg, po administered 1 hr prior to carrageenan challenge; type: functional; procedure, shortened: as §2
Rattus norvegicus [11] = test: Antiinflammatory activity in Wistar rat assessed as inhibition of carrageenan-induced paw oedema at 6.25 mg/kg, po administered 1 hr prior to carrageenan challenge; type: functional; procedure, shortened: as §2
Rattus norvegicus [12] = test: Antiinflammatory activity in Wistar rat assessed as inhibition of carrageenan-induced paw oedema at 3.12 mg/kg, po administered 1 hr prior to carrageenan challenge; type: functional; procedure, shortened: as §2
Rattus norvegicus [13] = test: Antiinflammatory activity in Wistar rat assessed as inhibition of carrageenan-induced paw oedema at 1.6 mg/kg, po administered 1 hr prior to carrageenan challenge; type: functional; procedure, shortened: as §2
Rattus norvegicus [14] = test: Antiinflammatory activity in Wistar rat assessed as inhibition of carrageenan-induced paw oedema at 0.8 mg/kg, po administered 1 hr prior to carrageenan challenge; type: functional; procedure, shortened: as §2
Rattus norvegicus [15] = test: Acute gastrolesivity in Wistar rat assessed as stomach lesions at 100 mg/kg, po measured after 5 hrs; type: toxicity, organism-based; set-up: dose 100 mg/kg, route oral; conditions: in vivo; procedure, shortened: as §4
[16] = Antiplatelet activity in guinea pig platelet rich plasma assessed as inhibition of ADP-induced aggregation by aggregometry; type: functional, cell-free; conditions: Cavia porcellus
Procedure, shortened: (§5)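 Guinea pig blood drawn by cardiac puncture into 3.8% citrate (1:9). PRP obtained by spinning at 180 g for 15 min, PPP at 2000 g for 10 min. PRP preincubated 5 min at 37 °C with compound or DMSO (≤0.5% final), then aggregation triggered by U46619, ADP or arachidonic acid. Born turbidimetry at 37 °C with stirring; percent inhibition versus control; tested within 3 h.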

[17] = Antiplatelet activity in guinea pig platelet rich plasma assessed as inhibition of arachidonic acid-induced aggregation by aggregometry; type: functional, cell-free; conditions: Cavia porcellus; procedure, shortened: as §5
[18] = Antiplatelet activity in guinea pig platelet rich plasma assessed as inhibition of U46619-induced aggregation by aggregometry; type: functional, cell-free; conditions: Cavia porcellus; procedure, shortened: as §5
J774 = test: Antiinflammatory activity in mouse J774 cells assessed as inhibition of LPS-induced NO production at 100 uM after 6 hrs by Griess assay; type: functional, cell-based
Procedure, shortened: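 J774 murine macrophages grown in DMEM with 10% FBS and 2 mM glutamine at 37 °C, 5% CO2. Cells plated at 2.5 × 10⁵/mL, left to adhere overnight, and the medium refreshed. Compound added together with LPS. Supernatants taken after 6 h; nitrite measured with Griess reagent (10 min) as absorbance at 540 nm, with fresh medium as blank.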

Mus musculus [19] = test: Antinociceptive activity in Swiss mouse assessed as inhibition of acetic acid-induced writhing at 12.5 mg/kg, po administered 1 hr prior to acetic acid challenge measured for 30 mins; type: functional; procedure, shortened: as §1
Mus musculus [20] = test: Sedative activity in Swiss mouse assessed as inhibition of spontaneous locomotor activity at 25 mg/kg, po measured for 30 mins by open-field test; type: organism-based; set-up: dose 25 mg/kg, route oral; conditions: in vivo, 0.5 h; procedure, shortened: as §3
Mus musculus [21] = test: Antinociceptive activity in Swiss mouse assessed as inhibition of acetic acid-induced writhing at 6.25 mg/kg, po administered 1 hr prior to acetic acid challenge measured for 30 mins; type: functional; procedure, shortened: as §1
Mus musculus [22] = test: Sedative activity in Swiss mouse assessed as inhibition of spontaneous locomotor activity at 12.5 mg/kg, po measured for 30 mins by open-field test; type: organism-based; set-up: dose 12.5 mg/kg, route oral; conditions: in vivo, 0.5 h; procedure, shortened: as §3

| SMILES | inhibition in vivo at 25 mg/kg (Mus musculus [1]) [%] | inhibition in vivo at 50 mg/kg (Mus musculus [2]) [%] | inhibition in vivo at 100 mg/kg (Mus musculus [3]) [%] | inhibition in vivo at 100 mg/kg (Rattus norvegicus [4]) [%] | inhibition in vivo at 50 mg/kg (Rattus norvegicus [5]) [%] | inhibition in vivo at 25 mg/kg (Rattus norvegicus [6]) [%] | Activity (Mus musculus [7]) | also measured |
| --- | --- | --- | --- | --- | --- | --- | --- | --- |
| CCc1nnc2c(C(=O)N(CC)CC)c(N3CCN(C)CC3)c3cccnc3n12 | 10 | 81 | 95 | 39 | 29 | 22 | Toxic | Activity (Mus musculus [8]): Toxic |
| CCN(CC)C(=O)c1c(NC(C)C)c2cccnc2n2c(CN3CCN(C)CC3)nnc12 | – | – | 0 | 13 | – | – | – | – |
| CC(C)NC(=O)c1c(NC(C)C)c2cccnc2n2c(C(C)C)nnc12 | – | – | 0 | 34 | 33 | 9 | – | – |
| COc1ccc2c(c1)c(CC(=O)O)c(C)n2C(=O)c1ccc(Cl)cc1 [INDOMETHACIN] | – | – | – | – | – | – | – | Activity (Rattus norvegicus [9]): Toxic |
| CCNC(=O)c1c(NC(C)C)c2cccnc2n2c(C(C)C)nnc12 | 15 | 64 | 66 | 80 | 72 | 57 | Toxic | inhibition in vivo at 12.5 mg/kg (Rattus norvegicus [10]): 54%; inhibition in vivo at 6.25 mg/kg (Rattus norvegicus [11]): 40%; inhibition in vivo at 3.12 mg/kg (Rattus norvegicus [12]): 31%; inhibition in vivo at 1.6 mg/kg (Rattus norvegicus [13]): 31%; inhibition in vivo at 0.8 mg/kg (Rattus norvegicus [14]): 0%; Activity (Rattus norvegicus [15]): Non-toxic; IC50 [16]: 281 µM; IC50 [17]: 24 µM; IC50 [18]: 89 µM; inhibition (J774): inactive |
| CCN(CC)C(=O)c1c(NCC(C)C)c2cccnc2n2c(=O)cc(C)nc12 | 0 | 54 | 71 | 15 | – | – | – | – |
| CCN(CC)C(=O)c1c(N2CCN(C)CC2)c2cccnc2n2c(CN3CCN(C)CC3)nnc12 | – | – | 0 | 0 | – | – | – | – |
| CCN(CC)C(=O)c1c(N2CCN(CCO)CC2)c2cccnc2n2c(C(C)C)nnc12 | 48 | 96 | 85 | 0 | – | – | Toxic | inhibition in vivo at 12.5 mg/kg (Mus musculus [19]): 13%; Activity (Mus musculus [8]): Toxic; Activity (Mus musculus [20]): Toxic |
| CCNC(=O)c1c(NC(CC)CC)c2cccnc2n2c(C(C)C)nnc12 | 0 | 41 | 34 | 60 | 35 | 30 | – | inhibition in vivo at 12.5 mg/kg (Rattus norvegicus [10]): 12% |
| CCN(CC)C(=O)c1c(NC(C)C)c2cccnc2n2c(CN3CCOCC3)nnc12 | – | – | 0 | 0 | – | – | – | – |
| CCN1CCN(c2c(C(=O)N(CC)CC)c3nnc(C(C)C)n3c3ncccc23)CC1 | 72 | 74 | 100 | 31 | 35 | 36 | Toxic | inhibition in vivo at 12.5 mg/kg (Mus musculus [19]): 50%; inhibition in vivo at 6.25 mg/kg (Mus musculus [21]): 0%; inhibition in vivo at 12.5 mg/kg (Rattus norvegicus [10]): 31%; inhibition in vivo at 6.25 mg/kg (Rattus norvegicus [11]): 8%; Activity (Mus musculus [8]): Toxic; Activity (Mus musculus [20]): Toxic; Activity (Mus musculus [22]): Toxic |
| CC(=O)Oc1ccccc1C(=O)O [ASPIRIN] | – | – | – | – | – | – | – | IC50 [16]: > 500 µM; IC50 [17]: 45 µM; IC50 [18]: > 500 µM |
| CCCNC(=O)c1c(NC(C)C)c2cccnc2n2c(C(C)C)nnc12 | – | 0 | 0 | 72 | 63 | 70 | – | inhibition in vivo at 12.5 mg/kg (Rattus norvegicus [10]): 44%; inhibition in vivo at 6.25 mg/kg (Rattus norvegicus [11]): 19% |
| CNC(=O)c1c(NC(C)C)c2cccnc2n2c(C(C)C)nnc12 | – | 11 | 67 | 50 | 3 | – | Toxic | – |
| CCN(CC)C(=O)c1c(N2CCN(C)CC2)c2cccnc2n2c(CN3CCOCC3)nnc12 | – | – | 37 | 8 | – | – | – | – |
